How the values were obtained:
[1] = test system: Human immunodeficiency virus 1; assay: Inhibition of HIV replication by 50%.; format: functional; conditions: read-out: ED50 (the source's name)
MT2 = assay: Inhibition of MT-2 cell growth by 5% or less over a 72 hr time period.; format: functional, Homo sapiens
In short: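 Compounds dissolved in water, 95% ethanol or ethanol/DMSO, diluted in growth medium, filter-sterilized, 2-fold serial dilutions in triplicate. MT-2 cells (2 × 10^5) exposed 72 h at 37 °C; viability by neutral red dye uptake. CT5 = 5% growth inhibition (within 1 SD of untreated controls), taken from linear part of dose-response curve; reported as greater than top concentration when not reachable.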

[2] = Therapeutic index (ratio of CT5 to ED50).; conditions: for selectivity ratio: read-out: TI
[3] = test system: Human immunodeficiency virus 1; assay: Inhibition of 50% of the integrase-mediated catalysis of the Y-oligo substrate; format: functional
[4] = test system: Human immunodeficiency virus 1; assay: Inhibition of 50% of the integrase-mediated catalysis of the V1/V2 substrate; format: functional
[5] = test system: Human immunodeficiency virus 1; assay: Inhibition of 50% of the integrase-mediated catalysis of the V1/V2 substrate with 95% confidence interval; format: functional
[6] = test system: Human immunodeficiency virus 1; assay: Inhibition of 50% of the integrase-mediated catalysis of the Y-oligo substrate with 95% confidence interval; format: functional

| EC50 ([1]; Human immunodeficiency virus 1) [µM] | IC50 [3] [µM] | IC50 [4] [µM] | IC50 ([5]; Human immunodeficiency virus 1) [µM] | IC50 ([6]; Human immunodeficiency virus 1) [µM] | EC50 [1] [µM] | IC50 [5] [µM] | IC50 [6] [µM] | Compound | CT5 (MT2) [µM] | selectivity ratio [2] | TI [2] |
| --- | --- | --- | --- | --- | --- | --- | --- | --- | --- | --- | --- |
| > 1000 | > 25 | > 25 |  |  |  |  |  | O=C(O)C(O)C(O)C(=O)O (stereo not drawn) | >1000 | < 1 |  |
| 49 |  |  | > 10 | 2.84 |  |  |  | NC(=O)C(Cc1ccc(O)c(O)c1)C(Cc1ccc(O)c(O)c1)C(=O)O (stereo not drawn) | 123 | 2.5 |  |
| > 37 |  |  | > 10 | > 10 |  |  |  | CCCCCCCCCCNC(=O)C(Cc1ccc(O)c(O)c1)C(Cc1ccc(O)c(O)c1)C(=O)O (stereo not drawn) | 34 | < 1 |  |
| 2 |  |  | 0.37 | 0.19 |  |  |  | O=C(/C=C/c1ccc(O)c(O)c1)NCC(OC(=O)/C=C\c1ccc(O)c(O)c1)C(=O)O (stereo not drawn) | 175 | 88 |  |
| > 17 |  |  |  | 1.97 |  |  |  | CC(CCC(=O)O)C1CC[C@H]2[C@@H]3CCC4C[C@H](OC(=O)/C=C/c5ccc(O)c(O)c5)CC[C@]4(C)[C@H]3C[C@H](OC(=O)/C=C/c3ccc(O)c(O)c3)[C@]12C (stereo partly drawn) | 6.4 | < 1 |  |
| > 140 |  |  | 0.97 | 0.75 |  |  |  | CC(CCC(=O)O)C1CC[C@H]2[C@@H]3[C@H](OC(=O)/C=C/c4ccc(O)c(O)c4)CC4C[C@H](OC(=O)/C=C/c5ccc(O)c(O)c5)CC[C@]4(C)[C@H]3C[C@H](OC(=O)/C=C/c3ccc(O)c(O)c3)[C@]12C (stereo partly drawn) | 11.4 | < 1 |  |
| 4 |  |  | > 10 | 15.7 |  |  |  | CC(=O)Oc1ccc(/C=C/C(=O)OC(C(=O)O)C(OC(=O)/C=C/c2ccc(OC(C)=O)c(OC(C)=O)c2)C(=O)O)cc1OC(C)=O (stereo not drawn) | 18.6 | 4.5 |  |
| 186 |  |  | > 10 | 5.27 |  |  |  | CCN(CC)C(=O)C(Cc1ccc(O)c(O)c1)C(Cc1ccc(O)c(O)c1)C(=O)O (stereo not drawn) | 93 | 0.5 |  |
| 4.6 |  |  |  | 0.73 |  |  |  | O=C(/C=C/c1ccc(O)c(O)c1)Nc1cc(NC(=O)/C=C/c2ccc(O)c(O)c2)cc(C(=O)O)c1 | 47 | 10 |  |
|  |  |  | 0.44 | 2.78 | 1.9 |  |  | O=C(O)C(Cc1ccc(O)c(O)c1)C(Cc1ccc(O)c(O)c1)C(=O)O (stereo in doubt; 24b) | 71 |  | 37 |

The next lines start with the compound.

| Compound | EC50 ([1]; Human immunodeficiency virus 1) [µM] | IC50 [3] [µM] | IC50 [4] [µM] | IC50 ([5]; Human immunodeficiency virus 1) [µM] | IC50 ([6]; Human immunodeficiency virus 1) [µM] | EC50 [1] [µM] | IC50 [5] [µM] | IC50 [6] [µM] | CT5 (MT2) [µM] | selectivity ratio [2] | TI [2] |
| --- | --- | --- | --- | --- | --- | --- | --- | --- | --- | --- | --- |
| O=C(/C=C\c1ccc(O)c(O)c1)NC(COC(=O)/C=C/c1ccc(O)c(O)c1)C(=O)O (stereo not drawn) |  |  |  | 0.33 | 0.12 | 2.5 |  |  | 39 | 16 |  |
| O=C(OC(C(=O)O)C(OC(=O)c1ccsc1)C(=O)O)c1ccsc1 (stereo not drawn) | > 95 | > 10 | > 10 |  |  |  |  |  | 100 | < 1 |  |
| O=C(OC(C(=O)O)C(OC(=O)c1cccs1)C(=O)O)c1cccs1 (stereo not drawn) | > 190 | > 10 | > 10 |  |  |  |  |  | >190 | < 1 |  |
| O=C(O)C(=C\c1ccc(O)c(O)c1)/C(=C/c1ccc(O)c(O)c1)C(=O)O | 4.4 |  |  | 0.83 | 2.19 |  |  |  | 55 | 12 |  |
| O=C(/C=C\c1ccc(O)c(O)c1)NC(CNC(=O)/C=C/c1ccc(O)c(O)c1)C(=O)O (stereo not drawn) | 35 |  |  | 0.83 | 0.57 |  |  |  | 35 | 1 |  |
| O=C(O)C(Cc1ccc(O)c(O)c1)C(Cc1ccc(O)c(O)c1)C(=O)O (stereo in doubt; 23b) |  |  |  |  |  | 12.6 | 0.23 | 4.32 | 76 |  | 6 |

Reference: ChEMBL document CHEMBL1135546, “Dicaffeoyltartaric acid analogues inhibit human immunodeficiency virus type 1 (HIV-1) integrase and HIV-1 replication at nontoxic concentrations” (J Med Chem, 2002)
